Assay results from ChEMBL document CHEMBL1141617, “Synthesis and evaluation of antitumoral activity of ester and amide derivatives of 2-arylamino-6-trifluoromethyl-3-pyridinecarboxylic acids” (2008).
One block for each compound: values may come before it.

Tests used:
Format in all cases: functional
A498 = test: Growth inhibition of human A498 cells
How it was run: (§1)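 NCI 60 human tumour cell line panel grown in RPMI1640 with 5% fetal calf serum and 2 mM L-glutamine. Cells seeded at a density set by each line's growth characteristics and preincubated 24 h. Compounds added in DMSO at 10^-4 to 10^-8 M (five 10-fold dilutions) and left 48 h continuously. Growth read by sulforhodamine B protein stain. GI50 is the molar concentration giving 50% net growth inhibition.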

CAKI-1 = test: Growth inhibition of human CAKI1 cells; how it was run: as §1
OVCAR-5 = test: Growth inhibition of human OVCAR5 cells; how it was run: as §1
NCI-H522 = test: Growth inhibition of human NCI-H522 cells; details: for TGI: read-out: Log TGI (converted); how it was run: as §1
RXF 393 = test: Growth inhibition of human RXF393 cells; details: for TGI: read-out: Log TGI (converted); how it was run: as §1
UO-31 = test: Growth inhibition of human UO31 cells; how it was run: as §1
MDA-MB-231 = test: Growth inhibition of human MDA-MB-231 cells; details: for TGI: read-out: Log TGI (converted); how it was run: as §1
IGROV-1 = test: Growth inhibition of human IGROV1 cells; how it was run: as §1
SK-MEL-5 = test: Growth inhibition of human SK-MEL5 cells; details: for TGI: read-out: Log TGI (converted); how it was run: as §1
K562 = test: Growth inhibition of human K562 cells; how it was run: as §1
UACC-62 = test: Growth inhibition of human UACC62 cells; how it was run: as §1
MOLT-4 = test: Growth inhibition of human MOLT4 cells; details: for TGI: read-out: Log TGI (converted); how it was run: as §1
SR = test: Growth inhibition of human SR cells; how it was run: as §1
OVCAR-4 = test: Growth inhibition of human OVCAR4 cells; how it was run: as §1
HOP-92 = test: Growth inhibition of human HOP92 cells; details: for TGI: read-out: Log TGI (converted); how it was run: as §1
HL-60 = test: Growth inhibition of human HL60 cells; how it was run: as §1
LOX IMVI = test: Growth inhibition of human LOXIMVI cells; how it was run: as §1
CCRF-CEM = test: Growth inhibition of human CCRF-CEM cells; how it was run: as §1
EKVX = test: Growth inhibition of human EKVX cells; how it was run: as §1
ACHN = test: Growth inhibition of human ACHN cells; how it was run: as §1
HCC 2998 = test: Growth inhibition of human HCC2998 cells; details: for TGI: read-out: Log TGI (converted); how it was run: as §1
SK-OV-3 = test: Growth inhibition of human SKOV3 cells; how it was run: as §1
SNB-75 = test: Growth inhibition of human SNB75 cells; how it was run: as §1
RPMI-8226 = test: Growth inhibition of human RPMI8226 cells; how it was run: as §1
PC-3 = test: Growth inhibition of human PC3 cells; how it was run: as §1
HCT-116 = test: Growth inhibition of human HCT116 cells; how it was run: as §1
[1] = Growth inhibition of human H23 cells; details: NCI-H23; how it was run: as §1
T47D = test: Growth inhibition of human T47D cells; details: for TGI: read-out: Log TGI (converted); how it was run: as §1
Hs-578T = test: Growth inhibition of human HS578T cells; details: for TGI: read-out: Log TGI (converted); how it was run: as §1
NCI-H226 = test: Growth inhibition of human NCI-H226 cells; how it was run: as §1
[2] = Growth inhibition of human NCI-322M cells; how it was run: as §1
SK-MEL-2 = test: Growth inhibition of human SKMEL2 cells; how it was run: as §1
MCF7 = test: Growth inhibition of human MCF7 cells; how it was run: as §1
UACC-257 = test: Growth inhibition of human UACC257 cells; how it was run: as §1
COLO 205 = test: Growth inhibition of human COLO205 cells; how it was run: as §1
NCI-H460 = test: Growth inhibition of human NCI-H460 cells; how it was run: as §1
[3] = Growth inhibition of human ADR-RES cells; how it was run: as §1
KM12 = test: Growth inhibition of human KM12 cells; how it was run: as §1
OVCAR-3 = test: Growth inhibition of human OVCAR-3 cells; how it was run: as §1

GI50 (OVCAR-5): 2.51 µM
GI50 (NCI-H522): 1.29 µM
SMILES: COc1cccc(NC(=O)c2ccc(C(F)(F)F)nc2Nc2ccc(Cl)cc2C)c1
GI50 (A498): 1.66 µM
GI50 (CAKI-1): 2.75 µM
TGI (NCI-H522): 7.24 µM
GI50 (RXF 393): 1.17 µM
GI50 (UO-31): 1.45 µM
TGI (UO-31; read-out: Log TGI (converted)): 8.32 µM

SMILES: COc1cc(NC(=O)c2ccc(C(F)(F)F)nc2Nc2cc(Cl)ccc2C)cc(OC)c1OC
GI50 (MDA-MB-231): 1.66 µM
TGI (MDA-MB-231): 8.91 µM
GI50 (A498): 2.34 µM
GI50 (IGROV-1): 0.407 µM
GI50 (SK-MEL-5): 1.17 µM
TGI (SK-MEL-5): 10 µM
GI50 (CAKI-1): 2.4 µM
GI50 (K562): 0.676 µM
GI50 (UACC-62): 0.955 µM
GI50 (MOLT-4): < 0.01 µM
TGI (MOLT-4): 0.0417 µM
GI50 (SR): 0.0186 µM
TGI (SR; read-out: Log TGI (converted)): 0.302 µM
GI50 (OVCAR-4): 1.74 µM
GI50 (HOP-92): < 0.01 µM
TGI (HOP-92): 1.66 µM
GI50 (HL-60): 0.0229 µM
LC50 (HL-60): 7.24 µM
TGI (HL-60; read-out: Log TGI (converted)): 1.62 µM
GI50 (LOX IMVI): 0.724 µM
TGI (LOX IMVI; read-out: Log TGI (converted)): 2.4 µM
GI50 (CCRF-CEM): < 0.01 µM
GI50 (EKVX): 2.75 µM
GI50 (ACHN): 1.78 µM
GI50 (NCI-H522): 2.29 µM
TGI (NCI-H522): 7.41 µM
GI50 (HCC 2998): < 0.01 µM
TGI (HCC 2998): 5.37 µM
GI50 (SK-OV-3): 2.04 µM
GI50 (SNB-75): 1.07 µM
GI50 (RPMI-8226): 0.457 µM
GI50 (PC-3): 1.2 µM
TGI (PC-3; read-out: Log TGI (converted)): 5.37 µM
GI50 (HCT-116): 2.51 µM
GI50 [1]: 2.19 µM
GI50 (T47D): 2.14 µM
TGI (T47D): 9.55 µM

GI50 (SK-MEL-5): 1.91 µM
GI50 (NCI-H226): 1.45 µM
SMILES: Cc1ccc(Cl)cc1Nc1nc(C(F)(F)F)ccc1C(N)=O
TGI (SK-MEL-5): 6.61 µM
GI50 (Hs-578T): 0.813 µM
TGI (Hs-578T): 3.98 µM
GI50 (LOX IMVI): 2.24 µM
TGI (NCI-H226; read-out: Log TGI (converted)): 9.77 µM
GI50 [2]: 2.04 µM

GI50 (K562): 3.09 µM
GI50 (MOLT-4): 3.09 µM
GI50 (CCRF-CEM): 2.14 µM
SMILES: COc1cccc(OC(=O)c2ccc(C(F)(F)F)nc2Nc2cc(Cl)ccc2C)c1
GI50 (Hs-578T): 1.23 µM
TGI (Hs-578T): 4.79 µM
TGI (K562; read-out: Log TGI (converted)): 9.33 µM
TGI (MOLT-4): 7.94 µM
GI50 (HOP-92): 1.62 µM
TGI (HOP-92): 6.92 µM
TGI (CCRF-CEM; read-out: Log TGI (converted)): 5.13 µM
GI50 (RXF 393): 0.245 µM
TGI (RXF 393): 0.977 µM

GI50 (MDA-MB-231): 2.29 µM
GI50 (SK-MEL-2): 2.45 µM
GI50 (SK-MEL-5): 2.19 µM
GI50 (MCF7): 2.51 µM
GI50 (MOLT-4): 2.75 µM
GI50 (CCRF-CEM): 2.82 µM
GI50 (NCI-H522): 1.78 µM
GI50 (HCC 2998): 1.78 µM
GI50 (SK-OV-3): 1.74 µM
GI50 (COLO 205): 1.74 µM
GI50 (RPMI-8226): 2.34 µM
GI50 (PC-3): 2.09 µM
GI50 (HCT-116): 2.4 µM
GI50 (T47D): 2.24 µM
GI50 (NCI-H460): 2.82 µM
SMILES: Cc1ccc(Cl)cc1Nc1nc(C(F)(F)F)ccc1C(=O)Nc1cccc(C(F)(F)F)c1
TGI (MDA-MB-231): 9.55 µM
GI50 (A498): 2.95 µM
TGI (A498; read-out: Log TGI (converted)): 8.51 µM
TGI (SK-MEL-2; read-out: Log TGI (converted)): 6.61 µM
GI50 (IGROV-1): 1.7 µM
TGI (SK-MEL-5): 4.47 µM
TGI (MCF7; read-out: Log TGI (converted)): 9.55 µM
TGI (MOLT-4): 10 µM
GI50 (UACC-257): 2.95 µM
TGI (UACC-257; read-out: Log TGI (converted)): 8.32 µM
GI50 (HOP-92): 2.19 µM
TGI (HOP-92): 8.71 µM
TGI (NCI-H522): 6.31 µM
TGI (HCC 2998): 4.47 µM
TGI (SK-OV-3; read-out: Log TGI (converted)): 5.5 µM
GI50 (RXF 393): 2.69 µM
TGI (RXF 393): 7.94 µM
TGI (COLO 205; read-out: Log TGI (converted)): 3.39 µM
TGI (T47D): 8.91 µM
TGI (NCI-H460; read-out: Log TGI (converted)): 10 µM
GI50 [3]: 2.14 µM
TGI ([3]; read-out: Log TGI (converted)): 7.59 µM

SMILES: Cc1ccc(Cl)cc1Nc1nc(C(F)(F)F)ccc1C(=O)N1CCN(c2ccc(F)cc2)CC1
GI50 (IGROV-1): 0.132 µM
GI50 (CAKI-1): 1.51 µM
GI50 (SNB-75): < 0.01 µM

GI50 (HL-60): 1.74 µM
GI50 (CCRF-CEM): 1.58 µM
GI50 (NCI-H522): 1.62 µM
GI50 (OVCAR-3): 2.4 µM
GI50 (HCC 2998): 1.91 µM
GI50 (PC-3): 1.86 µM
GI50 (T47D): 2.45 µM
SMILES: COc1cc(NC(=O)c2ccc(C(F)(F)F)nc2Nc2ccc(Cl)cc2C)cc(OC)c1OC
GI50 (IGROV-1): 0.955 µM
GI50 (KM12): 1.55 µM
TGI (HCC 2998): 5.62 µM
GI50 [1]: 2.19 µM
